Data on three molecules can be found in ChEMBL document CHEMBL5678818, “Discovery of potent SOS1 inhibitors that block RAS activation via disruption of the RAS-SOS1 interaction” (Proc Natl Acad Sci U S A, 2019).

In assay [1] the target is Calcium/calmodulin-dependent protein kinase kinase 2 (Homo sapiens) (UniProt Q96RR4). As to the kind of experiment: Inhibition of CAMKK2 (unknown origin) assessed as residual activity at 1000 nM by KINOMEscan analysis relative to control.
Assay [2] addresses T1, Serine/threonine-protein kinase DCLK3 (Homo sapiens) (UniProt Q9C098).
T1 sequence (whole entry): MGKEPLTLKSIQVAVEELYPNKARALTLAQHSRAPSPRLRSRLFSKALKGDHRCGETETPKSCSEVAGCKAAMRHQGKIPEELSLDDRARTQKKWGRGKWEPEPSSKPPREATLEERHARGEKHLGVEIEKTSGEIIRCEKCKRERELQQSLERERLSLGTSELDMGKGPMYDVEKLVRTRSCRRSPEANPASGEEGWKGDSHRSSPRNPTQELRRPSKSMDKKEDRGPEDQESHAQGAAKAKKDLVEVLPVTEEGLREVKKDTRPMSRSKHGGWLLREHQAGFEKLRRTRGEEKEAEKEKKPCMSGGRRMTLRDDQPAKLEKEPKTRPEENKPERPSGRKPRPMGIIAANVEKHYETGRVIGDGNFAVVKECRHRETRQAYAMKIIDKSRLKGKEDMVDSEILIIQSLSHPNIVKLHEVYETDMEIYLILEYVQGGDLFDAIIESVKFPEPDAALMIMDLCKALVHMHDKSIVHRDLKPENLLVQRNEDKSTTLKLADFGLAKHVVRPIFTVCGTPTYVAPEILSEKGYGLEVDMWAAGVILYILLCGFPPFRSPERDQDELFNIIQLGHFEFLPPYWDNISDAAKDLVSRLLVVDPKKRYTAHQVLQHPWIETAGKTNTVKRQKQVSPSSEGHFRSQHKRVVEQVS
As to the kind of experiment: Inhibition of DCAMKL3 (unknown origin) assessed as residual activity at 1000 nM by KINOMEscan analysis relative to control.

The subject of assay [3] is Receptor-type tyrosine-protein kinase FLT3 (Homo sapiens), P36888 [R834Q]. As to the kind of experiment: Inhibition of FLT3 R834Q mutant (unknown origin) assessed as residual activity at 1000 nM by KINOMEscan analysis relative to control.
Assay [4] deals with T2, Tyrosine-protein kinase Mer (Homo sapiens) (UniProt Q12866).
T2 sequence (whole entry): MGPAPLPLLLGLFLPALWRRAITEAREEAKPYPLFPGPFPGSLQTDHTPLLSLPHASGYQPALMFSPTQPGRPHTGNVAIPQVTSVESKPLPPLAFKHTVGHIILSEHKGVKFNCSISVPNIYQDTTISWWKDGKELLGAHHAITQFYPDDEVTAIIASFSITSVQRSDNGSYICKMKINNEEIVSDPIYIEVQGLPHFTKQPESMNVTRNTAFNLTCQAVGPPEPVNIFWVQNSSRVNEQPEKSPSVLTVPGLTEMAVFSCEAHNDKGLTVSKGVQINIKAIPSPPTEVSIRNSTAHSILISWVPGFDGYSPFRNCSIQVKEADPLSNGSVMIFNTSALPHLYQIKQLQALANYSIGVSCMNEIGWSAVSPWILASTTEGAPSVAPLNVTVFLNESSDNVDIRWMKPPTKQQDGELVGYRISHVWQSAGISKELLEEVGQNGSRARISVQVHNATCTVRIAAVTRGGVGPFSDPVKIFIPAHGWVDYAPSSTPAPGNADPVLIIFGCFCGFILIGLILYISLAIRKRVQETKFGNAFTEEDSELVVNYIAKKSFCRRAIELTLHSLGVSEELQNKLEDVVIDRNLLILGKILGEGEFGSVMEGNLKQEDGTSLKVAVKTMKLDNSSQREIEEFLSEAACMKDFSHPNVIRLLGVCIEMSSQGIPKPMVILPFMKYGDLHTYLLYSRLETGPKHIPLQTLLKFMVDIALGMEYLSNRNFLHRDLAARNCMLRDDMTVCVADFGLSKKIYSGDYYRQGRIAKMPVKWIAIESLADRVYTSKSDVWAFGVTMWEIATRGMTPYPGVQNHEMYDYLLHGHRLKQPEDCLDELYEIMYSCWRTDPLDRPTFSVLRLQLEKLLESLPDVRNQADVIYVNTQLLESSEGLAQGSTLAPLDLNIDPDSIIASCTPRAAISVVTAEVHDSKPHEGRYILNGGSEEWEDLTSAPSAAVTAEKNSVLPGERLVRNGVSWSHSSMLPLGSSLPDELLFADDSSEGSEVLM
As to the kind of experiment: Inhibition of MERTK (unknown origin) assessed as residual activity at 1000 nM by KINOMEscan analysis relative to control.

Assay [5] deals with Phosphatidylinositol 4,5-bisphosphate 3-kinase catalytic subunit alpha isoform (Homo sapiens), P42336 [E542K]. As to the kind of experiment: Inhibition of PIK3CA E542K mutant (unknown origin) assessed as residual activity at 1000 nM by KINOMEscan analysis relative to control.
Sequence of Phosphatidylinositol 4,5-bisphosphate 3-kinase catalytic subunit alpha isoform (Homo sapiens), P42336 [E542K] (P42336 whole entry E542K, canonical isoform): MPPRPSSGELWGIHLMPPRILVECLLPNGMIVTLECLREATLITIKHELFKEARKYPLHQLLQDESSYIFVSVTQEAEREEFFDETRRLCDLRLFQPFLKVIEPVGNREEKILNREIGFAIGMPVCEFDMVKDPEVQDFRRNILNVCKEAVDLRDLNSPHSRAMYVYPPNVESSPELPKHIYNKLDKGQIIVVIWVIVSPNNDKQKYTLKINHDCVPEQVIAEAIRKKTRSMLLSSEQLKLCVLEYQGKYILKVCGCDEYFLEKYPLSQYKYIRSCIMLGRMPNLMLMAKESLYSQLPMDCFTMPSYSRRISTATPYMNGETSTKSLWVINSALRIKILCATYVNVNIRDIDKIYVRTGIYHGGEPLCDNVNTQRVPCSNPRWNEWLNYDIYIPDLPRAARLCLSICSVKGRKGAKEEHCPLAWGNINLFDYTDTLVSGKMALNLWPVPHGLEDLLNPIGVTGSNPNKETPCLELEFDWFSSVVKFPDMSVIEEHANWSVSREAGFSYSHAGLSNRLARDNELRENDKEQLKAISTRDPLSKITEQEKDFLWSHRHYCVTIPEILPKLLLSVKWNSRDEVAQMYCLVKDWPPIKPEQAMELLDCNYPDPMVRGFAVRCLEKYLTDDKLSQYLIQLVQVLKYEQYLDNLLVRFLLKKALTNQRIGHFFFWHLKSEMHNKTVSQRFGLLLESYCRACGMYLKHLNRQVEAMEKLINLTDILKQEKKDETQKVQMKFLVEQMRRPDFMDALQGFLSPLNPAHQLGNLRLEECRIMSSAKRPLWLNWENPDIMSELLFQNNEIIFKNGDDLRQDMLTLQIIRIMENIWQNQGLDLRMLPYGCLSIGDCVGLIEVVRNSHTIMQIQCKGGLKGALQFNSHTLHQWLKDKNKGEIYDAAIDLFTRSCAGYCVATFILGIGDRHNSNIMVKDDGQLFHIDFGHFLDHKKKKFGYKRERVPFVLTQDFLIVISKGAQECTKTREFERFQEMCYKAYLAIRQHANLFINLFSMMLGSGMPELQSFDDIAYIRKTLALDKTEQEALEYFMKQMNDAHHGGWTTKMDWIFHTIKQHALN
For assay [6], the target named is T3, cGMP-dependent protein kinase 1 (Homo sapiens) (UniProt Q13976).
T3 sequence (whole entry): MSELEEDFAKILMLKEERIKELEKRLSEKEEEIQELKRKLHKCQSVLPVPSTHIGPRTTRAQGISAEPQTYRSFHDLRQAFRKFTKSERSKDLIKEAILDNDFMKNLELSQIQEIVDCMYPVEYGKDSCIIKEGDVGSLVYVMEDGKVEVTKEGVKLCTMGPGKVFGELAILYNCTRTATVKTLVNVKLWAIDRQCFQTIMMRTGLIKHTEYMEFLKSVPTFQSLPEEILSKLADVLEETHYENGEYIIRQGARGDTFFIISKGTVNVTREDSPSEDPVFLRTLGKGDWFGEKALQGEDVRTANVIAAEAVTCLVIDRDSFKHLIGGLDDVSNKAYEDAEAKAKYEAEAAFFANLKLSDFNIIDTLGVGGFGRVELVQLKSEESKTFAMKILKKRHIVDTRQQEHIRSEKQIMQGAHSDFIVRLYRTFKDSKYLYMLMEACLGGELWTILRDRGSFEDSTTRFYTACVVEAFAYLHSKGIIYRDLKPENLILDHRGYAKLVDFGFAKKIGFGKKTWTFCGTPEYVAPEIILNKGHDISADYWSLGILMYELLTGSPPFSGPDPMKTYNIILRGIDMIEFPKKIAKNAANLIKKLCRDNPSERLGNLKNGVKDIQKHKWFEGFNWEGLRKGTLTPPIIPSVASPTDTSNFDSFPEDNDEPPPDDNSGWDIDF
As to the kind of experiment: Inhibition of PRKG1 (unknown origin) assessed as residual activity at 1000 nM by KINOMEscan analysis relative to control.

The target in assay [7] is Ribosomal protein S6 kinase alpha-2 (Homo sapiens) (UniProt Q15349). As to the kind of experiment: Inhibition of N-terminal RSK3 […] domain 1 (unknown origin) assessed as residual activity at 1000 nM by KINOMEscan analysis relative to control.
Sequence of Ribosomal protein S6 kinase alpha-2 (Homo sapiens) (Q15349 whole entry): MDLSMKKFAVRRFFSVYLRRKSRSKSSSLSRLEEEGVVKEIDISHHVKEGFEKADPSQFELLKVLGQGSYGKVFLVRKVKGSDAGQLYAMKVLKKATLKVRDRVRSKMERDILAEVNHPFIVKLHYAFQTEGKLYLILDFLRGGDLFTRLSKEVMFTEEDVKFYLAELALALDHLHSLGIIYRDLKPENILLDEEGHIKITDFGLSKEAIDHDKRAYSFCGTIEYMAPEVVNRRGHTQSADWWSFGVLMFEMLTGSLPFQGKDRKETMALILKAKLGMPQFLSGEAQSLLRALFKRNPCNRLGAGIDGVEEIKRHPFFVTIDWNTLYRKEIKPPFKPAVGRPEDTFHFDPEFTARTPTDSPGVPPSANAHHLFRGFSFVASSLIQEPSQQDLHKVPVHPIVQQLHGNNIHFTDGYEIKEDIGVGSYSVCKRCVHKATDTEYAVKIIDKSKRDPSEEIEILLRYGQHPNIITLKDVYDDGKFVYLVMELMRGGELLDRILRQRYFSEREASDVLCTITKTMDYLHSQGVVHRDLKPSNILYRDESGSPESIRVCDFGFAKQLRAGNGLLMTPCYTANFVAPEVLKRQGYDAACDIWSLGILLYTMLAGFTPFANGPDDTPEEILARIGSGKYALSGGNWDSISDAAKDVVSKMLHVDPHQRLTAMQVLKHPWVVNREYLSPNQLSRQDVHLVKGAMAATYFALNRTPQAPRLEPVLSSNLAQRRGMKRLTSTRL
Assay [8] concerns the target Tyrosine-protein kinase receptor Tie-1 (Homo sapiens) (UniProt P35590). As to the kind of experiment: Inhibition of TIE1 (unknown origin) assessed as residual activity at 1000 nM by KINOMEscan analysis relative to control.
The next assay deals with K562. Briefly: Antiproliferative activity against human K562 cells assessed as inhibition of cell viability incubated for 72 hrs by Cell Titer Glo assay. The class given is functional, cell-based. The settings on record: K562, 72 h. In outline: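 K-562 cells (wild-type KRAS, sourced from ATCC) were tested for antiproliferative response.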
A general note: In ATP-based viability assays light output follows the ATP content of the culture.

Sequence of Calcium/calmodulin-dependent protein kinase kinase 2 (Homo sapiens) (Q96RR4 2-588 limits assumed): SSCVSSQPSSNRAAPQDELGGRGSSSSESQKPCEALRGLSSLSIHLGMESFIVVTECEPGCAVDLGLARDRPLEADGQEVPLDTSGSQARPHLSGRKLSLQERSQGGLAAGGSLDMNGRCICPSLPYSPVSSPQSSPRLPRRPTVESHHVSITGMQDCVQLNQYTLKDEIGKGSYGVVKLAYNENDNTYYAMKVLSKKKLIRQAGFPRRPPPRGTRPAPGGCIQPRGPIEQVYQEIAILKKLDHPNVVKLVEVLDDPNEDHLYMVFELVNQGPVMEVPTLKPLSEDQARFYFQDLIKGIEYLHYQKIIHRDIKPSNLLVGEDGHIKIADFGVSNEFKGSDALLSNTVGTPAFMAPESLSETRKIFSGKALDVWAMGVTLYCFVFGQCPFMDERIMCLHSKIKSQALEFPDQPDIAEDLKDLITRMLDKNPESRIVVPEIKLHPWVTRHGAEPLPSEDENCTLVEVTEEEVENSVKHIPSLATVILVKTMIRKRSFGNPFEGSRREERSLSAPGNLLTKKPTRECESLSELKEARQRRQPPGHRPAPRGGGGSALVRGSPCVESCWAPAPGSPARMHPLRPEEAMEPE
Sequence of Tyrosine-protein kinase receptor Tie-1 (Homo sapiens) (P35590 whole entry): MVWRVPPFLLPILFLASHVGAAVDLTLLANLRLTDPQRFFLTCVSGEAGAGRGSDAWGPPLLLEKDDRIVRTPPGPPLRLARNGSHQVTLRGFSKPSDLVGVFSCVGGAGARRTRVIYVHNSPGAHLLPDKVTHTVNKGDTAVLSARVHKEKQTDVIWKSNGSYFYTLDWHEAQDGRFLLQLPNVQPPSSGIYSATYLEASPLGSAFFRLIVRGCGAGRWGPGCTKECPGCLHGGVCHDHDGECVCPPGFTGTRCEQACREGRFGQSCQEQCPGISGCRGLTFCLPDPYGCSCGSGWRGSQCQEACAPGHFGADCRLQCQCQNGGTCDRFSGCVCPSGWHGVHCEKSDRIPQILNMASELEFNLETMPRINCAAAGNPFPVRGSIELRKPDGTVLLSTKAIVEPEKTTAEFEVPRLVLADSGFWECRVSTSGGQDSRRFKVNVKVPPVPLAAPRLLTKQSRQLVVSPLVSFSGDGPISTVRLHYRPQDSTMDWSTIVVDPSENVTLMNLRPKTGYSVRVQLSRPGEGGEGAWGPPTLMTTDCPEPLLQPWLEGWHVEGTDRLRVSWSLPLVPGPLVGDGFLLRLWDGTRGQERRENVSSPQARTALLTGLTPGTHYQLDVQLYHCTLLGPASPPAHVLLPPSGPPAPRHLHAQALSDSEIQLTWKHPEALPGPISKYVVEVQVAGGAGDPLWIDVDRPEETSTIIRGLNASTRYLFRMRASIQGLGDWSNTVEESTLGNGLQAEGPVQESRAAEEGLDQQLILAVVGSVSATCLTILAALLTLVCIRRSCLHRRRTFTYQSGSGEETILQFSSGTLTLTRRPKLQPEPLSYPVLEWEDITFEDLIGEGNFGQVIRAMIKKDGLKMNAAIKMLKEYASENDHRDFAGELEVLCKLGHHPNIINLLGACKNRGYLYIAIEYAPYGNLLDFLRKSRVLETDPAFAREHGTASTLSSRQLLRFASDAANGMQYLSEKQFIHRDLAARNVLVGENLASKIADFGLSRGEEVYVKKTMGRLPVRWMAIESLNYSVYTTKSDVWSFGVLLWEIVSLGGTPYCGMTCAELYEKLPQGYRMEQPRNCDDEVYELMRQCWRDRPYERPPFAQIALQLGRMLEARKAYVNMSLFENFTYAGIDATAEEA

Turning to `COc1cc2ncnc(N[C@H](C)c3cccc4ccccc34)c2cc1OC`, the Activity was 92% in assay [1]; 100% in [2]; 91% in assay [3]; 96% in [4]; 96% in assay [5]; 100% in assay [6]. Further, the Activity in assay [7] and in [8] was 100% throughout.

In the case of `CNCc1ccccc1-c1csc([C@@H](C)Nc2nc(C)nc3cc(OC)c(OC)cc23)c1` [BAY-293], the IC50 – broadly, the concentration at which inhibition is half-maximal – in the assay on K562 was 1090 nM.

Consider `COc1cc2nc(C)nc(N[C@H](C)c3cccc(-c4cn[nH]c4)c3)c2cc1OC`, for which the Activity in [1] came to 65%; in [2], 73%; in assay [3] it was 89%; in [4], 55%; in assay [5] it was 78%; in assay [6], 70%. Besides, the Activity was 94% in assay [7] and 87% in [8]. Besides, the IC50 with K562 was 3100 nM.
